Assay results taken from ChEMBL document CHEMBL4732186, “Targeting the transmembrane domain 5 of latent membrane protein 1 using small molecule modulators” (Eur J Med Chem, 2021).

Experiments:
[1] = tested on: Escherichia coli; experiment: Antibacterial activity against Escherichia coli FHK12; assay type: ADME, organism-based
In short: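 FHK12 E. coli transformed by heat shock (42 °C, 90 s) with the ToxR7-TMD-5 plasmid. Grown in LB with 0.0025% arabinose and 30 µg/mL chloramphenicol plus a range of test-compound concentrations, shaken at 37 °C for 20 h, five replicate cultures. Growth read as OD at 600 nm.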

[2] = Binding affinity to EpsteinBarr virus Transmembrane domain 5 of latent membrane protein 1 assessed as dissociation constant by spectrofluorimetric analysis; design: species or system human gammaherpesvirus 4
[3] = Inhibition of recombinant EpsteinBarr virus Transmembrane domain 5 of latent membrane protein 1 transformed into Escherichia coli FHK12 cells assessed as disruption of oligomerization by measuring ToxR transcription activity assay; design: species or system human gammaherpesvirus 4
[4] = Apparent permeability in dog MDCK cells measured after 150 mins; assay type: ADME, cell-based, Canis lupus familiaris
In short: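 MDCK cells (passage 20-35) seeded at 5×10^4 cells/well on 0.4 µm Transwell inserts and grown 4-5 days to confluence. Monolayers washed with HBSS pH 7.4 and equilibrated 30 min. Compound added apically or basolaterally; receiver side sampled at 150 min, then frozen and lyophilized. TEER checked afterward for monolayer integrity.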

[5] = tested on: human gammaherpesvirus 4; experiment: Potency index, ratio of IC50 of pentamidine to IC50 of compound for inhibition of recombinant EpsteinBarr virus Transmembrane domain 5 of latent membrane protein 1 transformed into FHK12 cells by ToxR assay
In short: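 ToxR7-TMD-5 plasmid heat-shocked into FHK12 E. coli; cultures in LB with 0.0025% arabinose and 30 µg/mL chloramphenicol with graded compound concentrations, five replicates, shaken 37 °C for 20 h. Cells lysed with Z buffer/SDS, then ONPG (0.4% w/v) added; β-galactosidase followed at 405 nm for 20 min at 28 °C.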

IC50 [1] [µM]	Papp at 2.5 h [4] [×10⁻⁶ cm/s]	Compound	Kd [2] [µM]	IC50 [3] [µM]	Ratio IC50 [5]
> 200		N=C(N)c1ccc(NCCCCCNc2ccc(C(=N)N)cc2)cc1	7.3	31.2	
> 200	1.07	N=C(N)c1ccc(C(=O)NCCCNC(=O)c2ccc(C(=N)N)cc2)cc1		> 200	
56.4	4.28	N=C(N)c1ccc(NC(=O)CCCC(=O)Nc2ccc(C(=N)N)cc2)cc1	2.6	0.6	15
> 200		N=C(N)c1ccc(NC(=O)CCC(=O)Nc2ccc(C(=N)N)cc2)cc1	13.5	112	
> 200		N=C(N)c1ccc(NC(=O)CCCCC(=O)Nc2ccc(C(=N)N)cc2)cc1	8.9	42	
